Screening data deposited in PubChem by several laboratories.
Only some compounds are listed: those with a hit (about 4.3% of all), similar ones and a draw of the others.
Lipid droplet: modulators of hepatic lipid droplet formation; AML12 mouse hepatocytes, oleate lipid droplets, BODIPY imaging; inhibition, % at 6.5 µM; 0.4% of 240,000 active; AID 1656;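 active = lipid droplet intensity inhibited by at least 50%, with more than 500 cells counted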
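Test system: AML12 hepatocytes (mouse); reagent: oleate loading, 100 µM; dosing: one dose, 6.5 µM compound; incubation: overnight exposure; signal: fluorescence imaging, 20x objective, two fields per well; read-out basis: % inhibition of corrected integrated BODIPY droplet signal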
SMARCA2 activ: increases SMARCA2 function in MMTV reporter cells. MG213 cells, MMTV-luciferase reporter, dexamethasone, overnight. activation, % at 9.1 µM. 1% of 370,000 active. AID 652017; in the data active = activation above about 7.8%;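 note: 0% = vehicle wells and 100% = reference activator wells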
CR mimetic SO: yeast age-related superoxide inhibition as caloric restriction mimetic. 0.18% of 330,000 active. S. cerevisiae aged cells, superoxide DHE fluorescence; active compounds read low. AID 2690. superoxide response (% of plate mean), % at 10 µM;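 active = superoxide response under a set limit, about three screen SD below normal, cut at about 65% in these data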;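 note: yeast aged for seven days with compound at 30 °C before DHE staining; 100% = average MFI of all compound-treated wells on the plate with controls excluded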
AHR activator: activators of human aryl hydrocarbon receptor | 2.5% of 320,000 active | AHR-responsive luciferase reporter cells, luminescence | activation, % at 5 µM | P35869 | AID 2796; in the data active = activation above about 47%;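 note: 0% = vehicle wells and 100% = reference agonist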
Target sequence (P35869 whole entry, looked up): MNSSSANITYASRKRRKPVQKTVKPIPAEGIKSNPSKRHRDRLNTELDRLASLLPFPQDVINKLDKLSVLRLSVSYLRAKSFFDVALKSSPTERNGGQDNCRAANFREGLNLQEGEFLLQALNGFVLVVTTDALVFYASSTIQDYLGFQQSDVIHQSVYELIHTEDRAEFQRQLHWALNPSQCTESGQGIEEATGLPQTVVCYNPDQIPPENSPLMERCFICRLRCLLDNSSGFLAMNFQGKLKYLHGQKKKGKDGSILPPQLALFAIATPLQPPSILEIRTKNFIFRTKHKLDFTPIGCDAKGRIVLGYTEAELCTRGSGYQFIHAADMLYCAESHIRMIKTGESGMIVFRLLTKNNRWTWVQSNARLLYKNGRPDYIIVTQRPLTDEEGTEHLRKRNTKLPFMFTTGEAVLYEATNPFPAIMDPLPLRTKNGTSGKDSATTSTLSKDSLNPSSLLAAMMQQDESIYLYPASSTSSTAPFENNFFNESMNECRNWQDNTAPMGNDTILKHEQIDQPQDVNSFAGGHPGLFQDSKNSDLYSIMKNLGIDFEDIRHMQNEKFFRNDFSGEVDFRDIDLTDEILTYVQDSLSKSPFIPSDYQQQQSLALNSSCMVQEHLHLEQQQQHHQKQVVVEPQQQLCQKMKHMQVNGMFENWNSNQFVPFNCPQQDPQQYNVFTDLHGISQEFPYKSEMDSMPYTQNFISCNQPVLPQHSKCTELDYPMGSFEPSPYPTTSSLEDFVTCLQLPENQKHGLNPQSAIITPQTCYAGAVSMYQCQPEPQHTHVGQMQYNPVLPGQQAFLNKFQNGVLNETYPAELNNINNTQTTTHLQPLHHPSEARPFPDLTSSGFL
SR-BI HDL uptake: mouse SR-BI HDL lipid transfer inhibition; Q61009; ldlA[mSR-BI] CHO cells, DiI-HDL uptake fluorescence, 3 h; inhibition, % at 12.5 µM; 0.96% of 320,000 active;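 active = mean replicate inhibition of at least 70% and a set share of replicates each scoring 70 or more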;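 note: 0% = median of neutral control wells and 100% = median of positive control wells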
SR-BI DiI-HDL act: enhances SR-BI lipid uptake from DiI-HDL; CHO ldlA[mSR-BI] cells, DiI-HDL uptake fluorescence, 3 h; 100 = double the neutral-control signal; activation, % at 12.5 µM; 0.096% of 320,000 active;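 active = mean replicate activation of at least 60% and every replicate at or above 60%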;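 note: 0% = median plate neutral-control signal and 100% = twice that signal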
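system = CHO ldlA[mSR-BI] cells, LDL receptor-null, SR-BI overexpressing | medium = Ham's F12 with 0.5% BSA, HEPES 25 mM, pH 7.4 | probe or stimulus = DiI-HDL 10 µg/mL | compound dosing = single-point compound dose | incubation = compound exposure 3 h, 37 °C | technique = DiI fluorescence, bottom read | read-out = cell-associated DiI fluorescence as measure of HDL uptake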
An asterisk follows results filed as active; x = no result given.

SMILES | Lipid droplet | SMARCA2 activ | CR mimetic SO | AHR activator | SR-BI HDL uptake | SR-BI DiI-HDL act
O=c1c2ccccc2nc(-c2ccccc2)n1-c1ccccc1 | -9 | -1 | 109 | 0 | -7 | 7
O=C1NC(=O)C2(Cc3ccccc3N3CCCC32)C(=O)N1c1ccccc1 (stereo unspecified) | x | -1 | 107 | 24 | 1 | -1
CCN1CCN(C(=O)COc2cc(=O)n(CC)c3ccccc23)CC1 | -8 | 4 | 99 | 10 | -25 | 25
CCCC(=O)N1c2ccc(Cl)cc2C(c2ccccc2)=NCC1C(=O)NC(C)(C)C (stereo unspecified) | x | 0 | x | x | x | x
CCc1ccc(N2C(=O)NC(=O)C(Cc3ccc(OC)cc3OC)C2=O)cc1 (stereo unspecified) | 8 | -1 | 98 | 1 | 84* | -84
O=[N+]([O-])c1ccc(N2CCNCC2)c(Cl)c1 | 5 | 1 | 107 | -1 | 78* | -78
O=c1c2ccccc2nc(-c2ccccc2)n1-c1ccccc1O | -2 | -2 | 105 | 63* | -4 | 4
CN1c2ccc([N+](=O)[O-])cc2CC2(C(=O)NC(=O)N(c3ccc(Br)cc3)C2=O)C1c1ccccc1 (stereo unspecified) | -6 | 2 | 79 | 76* | 1 | -1
O=C(O)CCl | x | -4 | x | x | x | x
CC1Oc2cc3c(-c4c(O)cc(O)c5c(O)c6c(cc45)OC(C)C(C)C6=O)c(O)cc(O)c3c(O)c2C(=O)C1C (stereo unspecified) | -2 | x | 88 | -2 | 80* | -80
Cc1ccc(OC(=O)N(C)C[C@H]2OCc3cnnn3CCCC(=O)N([C@@H](C)CO)C[C@@H]2C)cc1 | x | 0 | x | x | x | x
Clc1ccccc1Nc1ncnc(-n2cccc2)n1 | x | 4 | 99 | 101* | -30 | 30
CC(C)C(C(=O)NC(C)(C)C)N1C(=O)CN=C(c2ccccc2)c2ccccc21 (stereo unspecified) | x | 0 | x | x | x | x
O=c1c2ccccc2nc(-c2ccccc2)n1-n1cccc1 | x | 2 | 88 | 74* | -12 | 12
CC(C)[C@]12O[C@H]1[C@@H]1O[C@]13[C@]1(O[C@H]1C[C@H]1C4=C(CC[C@@]13C)C(=O)OC4)[C@@H]2O | 87* | x | 88 | -12 | x | x
COC(=O)C1=C(C)NC(=S)NC1c1ccc(N(CCCl)CCCl)cc1Cl (stereo unspecified) | x | -4 | x | x | 85* | -85
O=c1c2ccccc2nc(/C=C/c2ccccc2O)n1-c1ccccc1O | -8 | -3 | 106 | 47* | 31 | -31
CCOC(=O)CC[C@@H]1CC[C@]2(CCCN(Cc3cccnc3)C2)O1 | x | -4 | x | x | x | x
N#CCC[C@@H]1CC[C@]2(CCCN(Cc3ccccn3)C2)O1 | x | 0 | x | x | x | x
FC(F)(F)c1ccc2c(c1)ncn2C1CCN(Cc2nnnn2C2CCCCC2)CC1 | x | 1 | 99 | 56* | -2 | 2
O=C(N/N=C/c1c(O)n(Cc2ccc(F)cc2)c(=O)[nH]c1=O)c1ccccc1 | 1 | 4 | 103 | 1 | 75* | -75
COC(=O)C1=C[C@H]([C@@H](C)[C@H](OC)c2ccccc2Br)[C@@H]2[C@H]1c1ccccc1N2C | x | -5 | x | x | x | x
NC1(C(=O)O)CCCc2ccc(N(CCCl)CCCl)cc21 (stereo unspecified) | x | -2 | x | x | -9 | 9
O=C(NCCN1CCC2(CC1)C(=O)NCN2c1ccccc1)c1ccc2ccccc2c1 | x | 4 | x | x | x | x
CN1CC[C@@H]2CN[C@H](c3ccccc3)C[C@@H]21 | x | 0 | x | x | x | x
CCn1c(=O)cc(OCC(=O)N2CCN(Cc3ccc4c(c3)OCO4)CC2)c2ccccc21 | x | -3 | 112 | 55* | 34 | -34
O=c1c2ccccc2nc(/C=C/c2ccccc2F)n1-c1ccccc1O | 3 | -2 | 92 | 22 | 5 | -5
COc1ccccc1N=Cc1c(O)n(C)c(=O)n(C)c1=O | x | -5 | 100 | 73* | -12 | 12
O=c1c2ccccc2nc(-c2ccccc2)n1-c1ccncc1 | -6 | 0 | 103 | 0 | -19 | 19
O=C(c1cc([N+](=O)[O-])ccc1N1CCNCC1)N1CCOCC1 | 22 | -2 | 104 | 0 | 5 | -5
